Source: ChEMBL document CHEMBL1149311, “Synthesis and antitumor activity of methyltriazene prodrugs simultaneously releasing DNA-methylating agents and the antiresistance drug O(6)-benzylguanine” (J Med Chem, 2004)

Columns and labels:
T47D = assay: Antitumor activity against human T47D cells; format: functional; conditions: for CC50: read-out: Log LC50 (the source's name) (converted); for TGI: read-out: Log TGI (converted)
In short: (§1)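 NCI in vitro disease-oriented tumour cell line screen. Read-outs are IC50 (molar concentration giving 50% growth inhibition), TGI (molar concentration giving total inhibition of net growth) and LC50 (molar concentration giving 50% net cell death). The maximal concentration tested was 100 μM.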

SN12C = assay: Antitumor activity against human SN12C cells; format: functional
In short: (§2)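 Tested in the NCI in vitro disease-oriented tumor cell screen, up to a top concentration of 100 µM. Read-outs: IC50 is the molar concentration giving 50% growth inhibition, TGI the concentration giving total growth inhibition, and LC50 the concentration giving 50% net cell death.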

NCI [1] = assay: Antitumor activity against NCI human melanoma cell line panel; format: functional, cell-based
In short: (§3)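 Tested in the NCI in vitro disease-oriented human tumor cell screen. The endpoints are IC50 (molar concentration giving 50% growth inhibition), TGI (total growth inhibition) and LC50 (50% net cell death). The maximal concentration tested was 100 μM. Subpanel values are means of several individual cell lines.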

HCC 2998 = assay: Antitumor activity against human HCC2998 cells; format: functional; in short: as §2
KM12 = assay: Antitumor activity against human KM12 cells; format: functional; conditions: for CC50: read-out: Log LC50 (the source's name) (converted); for TGI: read-out: Log TGI (converted); in short: as §3
UO-31 = assay: Antitumor activity against human UO31 cells; format: functional; conditions: for CC50: read-out: Log LC50 (the source's name) (converted); for TGI: read-out: Log TGI (converted); in short: as §1
Malme-3M = assay: Antitumor activity against human MALME-3M cells; format: functional; in short: as §2
NCI-H226 = assay: Antitumor activity against human NCI-H226 cells; format: functional; in short: as §2
OVCAR-8 = assay: Antitumor activity against human OVCAR8 cells; format: functional; conditions: for TGI: read-out: Log TGI (converted); in short: as §3
CCRF-CEM = assay: Antitumor activity against human CCRF-CEM cells; format: functional; in short: as §2
A498 = assay: Antitumor activity against human A498 cells; format: functional; in short: as §2
carcinoma cell line = assay: Antitumor activity against human NCI ovarian carcinoma cell line panel; format: functional, cell-based; in short: as §3
PC-3 = assay: Antitumor activity against human PC3 cells; format: functional; conditions: for CC50: read-out: Log LC50 (the source's name) (converted); for TGI: read-out: Log TGI (converted); in short: as §3
HT-29 = assay: Antitumor activity against human HT29 cells; format: functional; in short: as §2
[2] = Antitumor activity against human NCI/ADR RES cells; format: functional; in short: as §2
UACC-257 = assay: Antitumor activity against human UACC257 cells; format: functional; conditions: for CC50: read-out: Log LC50 (the source's name) (converted); for TGI: read-out: Log TGI (converted); in short: as §1
HL-60 = assay: Antitumor activity against human HL60 cells; format: functional; conditions: for CC50: read-out: Log LC50 (the source's name) (converted); for TGI: read-out: Log TGI (converted); in short: as §3
SF-268 [3] = assay: Antitumor activity against human SF268 cells at 100 uM relative to control; format: functional
In short: (§4)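 NCI three-cell-line one-dose primary anticancer prescreen at 100 µM. Growth is expressed as % of untreated control cells, with the control taken as 100%.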

NCI-H522 = assay: Antitumor activity against human NCI-H522 cells; format: functional; in short: as §2
ACHN = assay: Antitumor activity against human ACHN cells; format: functional; in short: as §2
RXF 393 = assay: Antitumor activity against human RXF393 cells; format: functional; in short: as §2
K562 = assay: Antitumor activity against human K562 cells; format: functional; conditions: for CC50: read-out: Log LC50 (the source's name) (converted); for TGI: read-out: Log TGI (converted); in short: as §3
NCI [4] = assay: Antitumor activity against human NCI prostate cancer cell line panel; format: functional, cell-based; in short: as §3
SK-MEL-5 = assay: Antitumor activity against human SK-MEL-5 cells; format: functional; conditions: for CC50: read-out: Log LC50 (the source's name) (converted); for TGI: read-out: Log TGI (converted); in short: as §3
MOLT-4 = assay: Antitumor activity against human MOLT4 cells; format: functional; in short: as §2
HOP-62 = assay: Antitumor activity against human HOP62 cells; format: functional; conditions: for TGI: read-out: Log TGI (converted); in short: as §3
HCT-15 = assay: Antitumor activity against human HCT15 cells; format: functional; conditions: for CC50: read-out: Log LC50 (the source's name) (converted); for TGI: read-out: Log TGI (converted); in short: as §3
NCI-H460 [5] = assay: Antitumor activity against human NCI-H460 cells at 100 uM relative to control; format: functional; in short: as §4
MCF7 [6] = assay: Antitumor activity against human MCF7 cells at 100 uM relative to control; format: functional; in short: as §4
M14 = assay: Antitumor activity against human M14 cells; format: functional; conditions: for CC50: read-out: Log LC50 (the source's name) (converted); for TGI: read-out: Log TGI (converted); in short: as §3
SF-268 [7] = assay: Antitumor activity against human SF268 cells at 50 uM relative to control; format: functional
In short: (§5)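 Tested in the NCI three-cell-line one-dose primary anticancer prescreen. The read-out is growth as % of untreated control cells (100%) at 50 μM.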

SR = assay: Antitumor activity against human SR cells; format: functional; in short: as §1
NCI-H460 [8] = assay: Antitumor activity against human NCI-H460 cells at 50 uM relative to control; format: functional; in short: as §5
MCF7 [9] = assay: Antitumor activity against human MCF7 cells at 50 uM relative to control; format: functional; in short: as §5
[10] = read-out: Log LC50 (the source's name) (converted)
[11] = read-out: LC50 (the source's name)

## CN(/N=N/c1nc(OCc2ccccc2)c2nc[nH]c2n1)C(=O)N(C)/N=N/c1nc(OCc2ccccc2)c2nc[nH]c2n1
T47D
  GI50: 39.8 µM
  CC50: > 100 µM
  TGI: > 100 µM
SN12C
  GI50: 56.2 µM
SN12C; [10]
  CC50: > 100 µM
SN12C; read-out: Log TGI (converted)
  TGI: > 100 µM
NCI [1]
  IC50: 47 µM
  TGI: 93 µM
HCC 2998
  GI50: 19.5 µM
HCC 2998; [10]
  CC50: > 100 µM
HCC 2998; read-out: Log TGI (converted)
  TGI: 81.3 µM
KM12
  GI50: 85.1 µM
  CC50: > 100 µM
  TGI: > 100 µM
UO-31
  GI50: 36.3 µM
  CC50: > 100 µM
  TGI: > 100 µM
Malme-3M
  GI50: 40.7 µM
Malme-3M; [10]
  CC50: > 100 µM
Malme-3M; read-out: Log TGI (converted)
  TGI: > 100 µM
NCI-H226
  GI50: 38.9 µM
NCI-H226; [10]
  CC50: > 100 µM
NCI-H226; read-out: Log TGI (converted)
  TGI: > 100 µM
OVCAR-8
  GI50: 51.3 µM
  LC50 (concentration giving 50% net cell death): > 100 µM
  TGI: > 100 µM
CCRF-CEM
  GI50: 50.1 µM
CCRF-CEM; [10]
  CC50: > 100 µM
CCRF-CEM; read-out: Log TGI (converted)
  TGI: > 100 µM
A498
  GI50: 19.5 µM
A498; [10]
  CC50: > 100 µM
A498; read-out: Log TGI (converted)
  TGI: 53.7 µM
Carcinoma cell line
  IC50: 50 µM
  TGI: > 100 µM
PC-3
  GI50: 40.7 µM
  CC50: > 100 µM
  TGI: > 100 µM
HT-29
  GI50: 60.3 µM
HT-29; [10]
  CC50: > 100 µM
HT-29; read-out: Log TGI (converted)
  TGI: > 100 µM
[2]
  GI50: 46.8 µM
[2]; [10]
  CC50: > 100 µM
[2]; read-out: Log TGI (converted)
  TGI: > 100 µM
UACC-257
  GI50: 55 µM
  CC50: > 100 µM
  TGI: > 100 µM
HL-60
  GI50: 63.1 µM
  CC50: > 100 µM
  TGI: > 100 µM
SF-268 [3]
  Activity: 46%
NCI-H522
  GI50: 39.8 µM
NCI-H522; [10]
  CC50: > 100 µM
NCI-H522; read-out: Log TGI (converted)
  TGI: > 100 µM
ACHN
  GI50: 31.6 µM
ACHN; [10]
  CC50: > 100 µM
ACHN; read-out: Log TGI (converted)
  TGI: > 100 µM
RXF 393
  GI50: 79.4 µM
RXF 393; [10]
  CC50: > 100 µM
RXF 393; read-out: Log TGI (converted)
  TGI: > 100 µM
K562
  GI50: 75.9 µM
  CC50: > 100 µM
  TGI: > 100 µM
NCI [4]
  IC50: 40 µM
  TGI: > 100 µM
SK-MEL-5
  GI50: 20.9 µM
  CC50: > 100 µM
  TGI: 61.7 µM
MOLT-4
  GI50: 53.7 µM
MOLT-4; [10]
  CC50: > 100 µM
MOLT-4; read-out: Log TGI (converted)
  TGI: > 100 µM
HOP-62
  GI50: 95.5 µM
  LC50: > 100 µM
  TGI: > 100 µM
HCT-15
  GI50: 35.5 µM
  CC50: > 100 µM
  TGI: > 100 µM
NCI-H460 [5]
  Activity: 58%
MCF7 [6]
  Activity: 74%
M14
  GI50: 70.8 µM
  CC50: > 100 µM
  TGI: > 100 µM

## CN(/N=N/c1nc(OCc2ccccc2)c2nc[nH]c2n1)C(=O)Oc1ccc([N+](=O)[O-])cc1
T47D
  GI50: 14.1 µM
  CC50: > 50.1 µM
  TGI: 32.4 µM
NCI [1]
  IC50: 8 µM
  TGI: 23 µM
NCI [1]; [11]
  CC50: 40 µM
KM12
  GI50: 8.51 µM
  CC50: 41.7 µM
  TGI: 18.6 µM
UO-31
  GI50: 6.61 µM
  CC50: 29.5 µM
  TGI: 13.8 µM
SF-268 [7]
  Activity: 4%
OVCAR-8
  GI50: 9.77 µM
  LC50 (concentration giving 50% net cell death): > 50.1 µM
  TGI: 26.3 µM
SR
  GI50: 26.3 µM
SR; [10]
  CC50: > 50.1 µM
SR; read-out: Log TGI (converted)
  TGI: > 50.1 µM
Carcinoma cell line
  IC50: 12 µM
  TGI: 34 µM
Carcinoma cell line; [11]
  CC50: 50 µM
PC-3
  GI50: 10.7 µM
  CC50: > 50.1 µM
  TGI: 26.9 µM
NCI-H460 [8]
  Activity: 0%
UACC-257
  GI50: 38.9 µM
  CC50: > 50.1 µM
  TGI: > 50.1 µM
HL-60
  GI50: 12 µM
  CC50: > 50.1 µM
  TGI: > 50.1 µM
K562
  GI50: 12 µM
  CC50: > 50.1 µM
  TGI: > 50.1 µM
NCI [4]
  IC50: 10 µM
  TGI: 23 µM
NCI [4]; [11]
  CC50: 46 µM
MCF7 [9]
  Activity: 1%
SK-MEL-5
  GI50: 6.92 µM
  CC50: 38.9 µM
  TGI: 16.2 µM
HOP-62
  GI50: 28.8 µM
  LC50: > 50.1 µM
  TGI: > 50.1 µM
HCT-15
  GI50: 8.91 µM
  CC50: 44.7 µM
  TGI: 20 µM
M14
  GI50: 8.91 µM
  CC50: 38 µM
  TGI: 18.2 µM
